Screening data (PubChem)
Only some compounds are listed: those with a hit (about 3.3% of all), similar ones and a draw of the others.
Hep lipid drop = inhibitors of hepatocyte lipid droplet formation, primary screen, imaging, high-throughput imaging, BODIPY stain | AML12 mouse hepatocytes, oleate lipid droplets | inhibition, % at 6.5 µM | 240,000 tested, 0.4% active | AID 1656, 2009;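 active means lipid droplet intensity inhibited by at least 50%, with more than 500 cells counted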
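Material – AML12 mouse liver cells · Also added – oleate loading, 100 µM · Compound dosing – 6.5 µM single-point dosing · Times – overnight treatment with compound plus oleate · Measured by – fluorescence imaging, 20x objective, two fields per well · Read-out – percent inhibition of filter-corrected integrated lipid droplet intensity per well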
m5-HT2A agonist = mouse Htr2a agonists via beta-arrestin recruitment, primary screen, cell-based, luminescence; 5-hydroxytryptamine receptor 2A (Mus musculus), P35363; activation, % at 7.6 µM; AID 624169, 2012; CHO-K1 mHTR2A beta-arrestin complementation; percent of 30 µM serotonin response; 360,000 tested, 0.66% active;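 active means activation above a run cutoff, the mean activation of all tested compounds plus 3 SD, cut at about 14% in these data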
Target sequence (P35363 whole entry, looked up): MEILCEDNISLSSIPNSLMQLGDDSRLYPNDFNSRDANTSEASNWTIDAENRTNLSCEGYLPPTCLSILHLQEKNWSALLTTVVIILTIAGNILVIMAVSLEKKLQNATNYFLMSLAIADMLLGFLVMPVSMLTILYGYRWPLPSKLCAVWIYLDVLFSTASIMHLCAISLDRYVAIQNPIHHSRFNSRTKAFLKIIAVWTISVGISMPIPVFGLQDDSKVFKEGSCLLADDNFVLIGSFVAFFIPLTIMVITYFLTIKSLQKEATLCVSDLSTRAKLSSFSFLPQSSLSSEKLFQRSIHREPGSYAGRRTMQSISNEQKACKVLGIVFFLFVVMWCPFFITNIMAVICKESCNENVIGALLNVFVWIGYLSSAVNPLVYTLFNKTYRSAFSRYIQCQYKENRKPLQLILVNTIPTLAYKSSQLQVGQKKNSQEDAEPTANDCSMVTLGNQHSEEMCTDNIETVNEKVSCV
M18AAP inhibitor = PfM18AAP inhibitors, malaria aminopeptidase, primary screen, biochemical, QFRET, recombinant enzyme. M18 aspartyl aminopeptidase (Plasmodium falciparum 3D7). 290,000 tested, 1.2% active. H-Glu-NHMec fluorogenic cleavage. inhibition, % at 7.35 µM;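 active means inhibition above the campaign mean inhibition over all tested compounds plus 3 SD, cut at about 28% in these data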
NRP1-CendR mod = modulators of CendR peptide binding to NRP-1, primary screen, biochemical, fluorescence polarization, uHTS; inhibition, % at 25 µM; Neuropilin-1 (Homo sapiens), O14786; FAM-RPARPAR peptide binding to NRP-1; AID 602438, 2012; 360,000 tested, 0.85% active;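 active means inhibition or corrected inhibition above about 18%, plus a signal ratio from 0.5 to 1.5, limit read from the data, passing the limit was not always enough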
HGIII-sPLA2 inh = human group III sPLA2 inhibitors, primary screen, biochemical, QFRET, BODIPY PC-A2 liposome substrate; QFRET BODIPY PC-A2 liposome hydrolysis, fluorescence; inhibition, % at 12.2 µM; 370,000 tested, 0.56% active;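 active means inhibition above mean plus 3 SD of compounds lying within the high and low control bounds, cut at about 19% in these data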
Arrestin-AP2 inh = inhibitors of beta-arrestin/AP2 binding, primary screen, biochemical, GPCR trafficking, flow cytometry. beta-arrestin 1 C-terminal peptide binding to AP2 beta2-adaptin appendage (human). FITC-arrestin peptide / GST-AP2 beads; AP2 beta2 appendage carries R879A mutation. inhibition, % at 10 µM. 340,000 tested, 0.31% active;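 active means inhibition above a set limit, near 3 SD of compounds lacking own fluorescence, cut at about 54% in these data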
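System: GST-tagged AP2 beta2-adaptin appendage (R879A) on 4 µm glutathione beads / Reagent: FITC-arrestin peptide, 50 nM / Detection: HyperCyt-sampled flow cytometry, FL1 channel, ex 488/em 535 nm / Timing: 12 min plus 1 h, RT / Buffer or medium: PBS plus Tween 20 (0.05%) and BSA (0.1%)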
Numbers stand for hits; - = inactive; . = not tested or not shown; ! = repeats disagree.

SMILES	Hep lipid drop	m5-HT2A agonist	M18AAP inhibitor	NRP1-CendR mod	HGIII-sPLA2 inh	Arrestin-AP2 inh
CC(=O)Oc1ccccc1Cn1c(C)c(C(=O)NCc2ccccc2C(F)(F)F)sc1=O	.	-	.	-	-	.
COc1ccc(C(=O)c2ccccc2C(=O)c2ccccc2)cc1	.	-	.	-	-	-
Cc1ccc(C(=O)Nc2nc(=O)[nH]s2)cc1	-	-	-	17!	-	-
COC(=O)c1cccc(NC(=O)c2cccc(OC)c2)c1	-	-	-	23	-	-
O=C(C(=O)N1CCC(CNC(=O)c2cccnc2Cl)CC1)c1cc2ccccc2o1	.	.	.	.	-	.
Cc1ccccc1C(=O)N[C@H](C(=O)N1CCC[C@H]1C(=O)NC1CCCC1)c1ccccc1	.	.	.	.	-	.
COCCN(C(=O)CSc1nnc(C)n1-c1ccc(C)cc1)c1c(N)n(Cc2ccccc2)c(=O)[nH]c1=O	.	-	.	-	-	-
CC(C)C(Nc1ccc(S(=O)(=O)N2CCOCC2)cc1[N+](=O)[O-])C(=O)O (stereo not drawn)	-	-	-	27.6	-	-
CNC[C@H]1Oc2cc(Br)ccc2S(=O)(=O)N([C@@H](C)CO)C[C@@H]1C	.	-	.	-	-	.
CCN(CC)c1ccc(S(=O)(=O)N2CCOCC2)cc1NC(=O)COC(=O)C1=COCCO1	.	-	.	-	-	-
CN1CCC(=NNC(=O)c2ccco2)CC1	.	-	-	36	-	-
CC(C)c1ccc(NC(=O)c2ccccc2NC(=O)C2CC=CCC2C(=O)O)cc1 (stereo not drawn)	-	-	-	-	-	-
Cc1cc(C)cc(OCCCn2ccnc2)c1	-	-	-	27.4	-	-
COc1ccc(CNS(=O)(=O)/C=C/c2ccc(OC)cc2CNC(=O)OC(C)(C)C)cc1	.	.	.	.	-	.
COc1ccc(C2CC(=O)N3CN(Cc4ccco4)CSC3=C2C#N)cc1 (stereo not drawn)	.	-	30	-	-	-
Cc1ccc(/C=C/c2onc(C)c2S(=O)(=O)N2CCC(C(=O)N3CCCCC3)CC2)cc1	-	-	-	-	-	-
CCOC(=O)[C@]12CCC=C1N(Cc1ccco1)C(=O)[C@H](CC(=O)N1CCC(c3ccccc3)CC1)C2	.	-	.	-	-	.
CN[C@H]1C[C@H]2c3[nH]c4c(-c5cccc(C)c5)cccc4c3CCN2C[C@H]1[C@H](C)O	.	.	.	.	-	.
CC(C)CCn1c(Oc2ccc(Cl)cc2)nc2c1c(=O)n(C)c(=O)n2C	-	-	-	26	-	-
O=S(=O)(Nn1cnnc1)c1ccc2ccccc2c1	-	-	-	-	-	-
Cc1cc(NC(=O)CCC(=O)N(Cc2cccs2)C(C)(C)C(=O)NC2CCCCC2)no1	-	-	-	20	-	-
CN(Cc1ccncc1)C(=O)[C@@H]1CCCN1C(=O)[C@@H]1CCCN1	.	-	.	-	-	.
Cc1cccc(C)c1NC(=S)NC(=O)c1cccc(Cl)c1	.	-	.	-	-	.
CCCCC1(C)OC(=O)C(=Cc2ccc(N(C)C)cc2)C(=O)O1 (stereo not drawn)	.	20	-	-	-	-
CC(Oc1cccc(Cl)c1)C(=O)Nc1ccccc1N1CCCCC1 (stereo not drawn)	.	-	.	28	-	-
SMILES	Hep lipid drop	m5-HT2A agonist	M18AAP inhibitor	NRP1-CendR mod	HGIII-sPLA2 inh	Arrestin-AP2 inh
CCSc1nc(=S)cc(C)[nH]1	-	-	28	-	-	-
COc1ccc(OCc2cc(C(=O)N(C)C3CCOCC3)no2)c2ccccc12	-	-	-	-	-	-
Cc1cc(C)cc(C(=O)OCCN(C)C2CN(Cc3cn(Cc4ccccc4F)nn3)S(=O)(=O)C2)c1 (stereo not drawn)	.	.	.	.	-	.
Cc1sc(N)c(C#N)c1C	-	-	37	-	-	-
COCC(C)n1c(C)cc(C(=O)COC(=O)c2ccc3c(c2)NC(=O)CS3)c1C (stereo not drawn)	-	-	-	29.9	-	-
CCCCN=C1NN=C(c2ccc3c(c2)OCCO3)CS1	-	-	-	-	-	-
COc1cc(/C=N/N=C/c2cc(OC)c(O)c(OC)c2)cc(OC)c1O	-	-	30	-	-	-
CCCOc1ccc(C(=O)N/N=C/c2c[nH]c3ccc(Br)cc23)cc1	-	-	-	-	-	-
C[C@H]1CN=C(N(C)C)N1CCC1CCCCC1	.	-	.	30	-	-
COc1ccc(S(=O)(=O)NC(C)C(=O)NC2CC2)cc1C (stereo not drawn)	-	-	-	28	-	-
O=C(CSc1nc2nn(-c3ccccc3)c(=O)c-2c2n1CCCCC2)c1ccc(O)c(O)c1	.	-	.	-	.	-
Oc1ccccc1C=NCCN1CCN(CCN=Cc2ccccc2O)C1c1ccccc1O (stereo not drawn)	.	-	.	22.1	-	-
COc1ccc(N2CCN(Cc3nc(N)nc(Nc4ccc(C)c(Cl)c4)n3)CC2)cc1	-	-	-	-	-	-
Cc1cc2oc3ccc(NCCCN4CCOCC4)cc3c(=O)c2cc1C	.	-	.	-	-	-
CCCCOCCCNC(=O)C[C@@H]1C[C@]2(C(=O)OCC)CCC3=C2N(CCC3)C1=O	.	.	.	.	-	.
COc1cc(CC(=O)OCC(=O)NC2CCCC2)cc(OC)c1OC	.	-	.	-	-	-
Cc1cccc(OCCn2c(-c3ccco3)nc3ccccc32)c1	.	-	-	27.9	-	-
COC(=O)[C@]12C[C@H](CC(=O)NCc3cccs3)C(=O)N(Cc3ccc(Cl)cc3Cl)C1=C[C@H](C(C)C)O[C@@H]2C1CC1	.	.	.	.	-	.
O=c1c(O[C@@H]2O[C@H](CO)[C@H](O)[C@H](O)[C@H]2O)c(-c2ccc(O)c(O)c2)oc2cc(O)cc(O)c12	-	.	68	.	.	.
